The target of series [1] is Human immunodeficiency virus type 1 reverse transcriptase (Human immunodeficiency virus 1, UniProt Q72547). The series is described as follows: Inhibition of HIV1 reverse transcriptase.
Series [2] concerns the target T1, DNA polymerase subunit gamma-1 (Homo sapiens) (UniProt P54098).
T1 sequence (whole entry): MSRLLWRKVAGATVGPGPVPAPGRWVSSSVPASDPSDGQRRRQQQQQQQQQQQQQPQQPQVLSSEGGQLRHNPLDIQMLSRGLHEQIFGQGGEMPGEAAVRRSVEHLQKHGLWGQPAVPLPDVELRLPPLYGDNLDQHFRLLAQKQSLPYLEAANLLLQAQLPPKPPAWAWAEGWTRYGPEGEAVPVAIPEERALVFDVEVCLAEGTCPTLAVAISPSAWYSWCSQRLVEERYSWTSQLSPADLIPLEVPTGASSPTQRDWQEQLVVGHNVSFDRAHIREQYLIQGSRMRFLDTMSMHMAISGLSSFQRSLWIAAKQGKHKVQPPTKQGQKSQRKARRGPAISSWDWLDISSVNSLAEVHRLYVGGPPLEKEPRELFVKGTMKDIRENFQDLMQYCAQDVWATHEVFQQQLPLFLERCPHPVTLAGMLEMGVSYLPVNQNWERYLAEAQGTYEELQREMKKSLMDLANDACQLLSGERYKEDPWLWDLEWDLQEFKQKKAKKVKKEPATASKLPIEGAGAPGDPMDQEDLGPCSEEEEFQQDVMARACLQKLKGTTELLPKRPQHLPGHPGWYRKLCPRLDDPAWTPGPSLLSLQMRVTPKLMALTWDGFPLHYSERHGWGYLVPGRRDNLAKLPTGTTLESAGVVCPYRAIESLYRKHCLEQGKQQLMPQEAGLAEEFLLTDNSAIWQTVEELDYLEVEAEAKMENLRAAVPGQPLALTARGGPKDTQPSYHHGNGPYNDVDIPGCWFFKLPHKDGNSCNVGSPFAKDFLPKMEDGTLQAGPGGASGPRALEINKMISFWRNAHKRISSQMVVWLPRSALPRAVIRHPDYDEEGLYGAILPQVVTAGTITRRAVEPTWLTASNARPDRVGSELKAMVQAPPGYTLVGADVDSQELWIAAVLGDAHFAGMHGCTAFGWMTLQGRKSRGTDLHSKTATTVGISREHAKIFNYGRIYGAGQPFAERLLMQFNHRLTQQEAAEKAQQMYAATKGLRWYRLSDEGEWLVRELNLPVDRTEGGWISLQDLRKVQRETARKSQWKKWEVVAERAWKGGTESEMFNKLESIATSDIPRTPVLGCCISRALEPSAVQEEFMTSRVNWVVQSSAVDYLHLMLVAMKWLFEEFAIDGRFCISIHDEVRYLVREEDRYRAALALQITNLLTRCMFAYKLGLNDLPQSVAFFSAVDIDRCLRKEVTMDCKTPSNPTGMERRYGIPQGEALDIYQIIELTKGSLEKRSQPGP
The experiment in a line: Inhibition of human recombinant DNA polymerase gamma by scintillation counting.

A short description of series [3]: Selectivity for inhibition of HIV wild type reverse transcriptase over inhibition of human recombinant DNA polymerase gamma.
The subject of series [4] is PBMC. The experiment in a line: Drug metabolism in Beagle dog PBMC assessed as 5-[(6-Amino-purin-9-yl)-4-fluoro-2,5-dihydro-furan-2-yloxymethyl] phosphonic acid diphosphate level after 5 hrs. It is filed as ADME, cell-based, Canis lupus familiaris. A digest of the protocol:
(§1)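 Beagle dogs were given a single oral dose of 3 mg/kg. The prodrug was followed in plasma. The parent diacid and its active diphosphate metabolite were followed inside isolated PBMCs over time after dosing. Plasma half-life and PBMC-to-plasma levels were derived from these time-course profiles.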

Series [5] in a line: Bioavailability in iv dosed Beagle dog. The following applies: in vivo.
Series [6] has as its system Human immunodeficiency virus 1. The experiment in a line: Antiviral activity against HIV1 3B infected in human MT2 cells assessed as inhibition of virus-induced cytopathic effect after 5 days by XTT assay. The format is functional, organism-based.
Series [7] can be described thus: Hydrolytic stability assessed as compound degradation per ug of protein at 10 uM after 90 mins by scintillation counting in presence of human recombinant cathepsin A. Particulars: 1.5 h.
In series [8] the test system is PBMC. The experiment in a line: Metabolic stability in cathepsin A-overexpressing human PBMC assessed as compound degradation per ug of protein at 10 uM after 120 mins by scintillation counting. The following applies: 2 h, 30 µM.
Series [9] is described as follows: Half life in dog hepatocytes at 2 uM by LC/MS/MS analysis. Particulars: t1/2.
A short description of series [10]: Half life in dog intestine S9 fraction at 2 uM by LC/MS/MS analysis. Particulars: s9, 2 µM, 2 µM.
A short description of series [11]: Cytotoxicity against human MT2 cells after 5 days by XTT assay. On the technique in general: Tetrazolium assays rely on reduction of a dye to a coloured formazan, in cell work by metabolically active cells.
Series [12] is described as follows: Drug metabolism in Beagle dog assessed as ratio of GS-9148 level in PBMC to plasma at 3 mg/kg, po up to 20 mins. It is filed as ADME, organism-based, Canis lupus familiaris. Details: dose 3 mg/kg, route oral. The following applies: in vivo, 2 h, in the assay text read “up to 2 hrs” for “up to 20 mins”. The essentials:
as §1

Series [13] in a line: Cytotoxicity against human HepG2 cells assessed as inhibition of mitochondrial DNA replication after 14 days. The following applies: read-out: MTC50.

Molecules are shown by their SMILES. Bounds are passed on as bounds.

Turning to `Nc1ncnc2c1ncn2[C@@H]1O[C@H](OCP(=O)(O)OP(=O)(O)OP(=O)(O)O)C=C1F`, in [1], the IC50 – broadly, the concentration at which inhibition is half-maximal – came to 1.9 µM. Also, the figures for the Activity (in series [2]; with PBMC [4]) were 100 µM and above 9 µM, respectively. In addition, in series [3], the fold change (FC) was above 130.
As for `C[C@H](NP(=O)(CO[C@@H]1C=C(F)[C@H](n2cnc3c(N)ncnc32)O1)Oc1ccccc1)C(=O)OC1CCC1` (stereo in doubt; 18r(A)) [(2S)-CYCLOBUTYL 2-((((2R,5R)-5-(6-AMINO-9H-PURIN-9-YL)-4-FLUORO-2,5-DIHYDROFURAN-2-YLOXY)METHYL)(PHENOXY)PHOSPHORYLAMINO)PROPANOATE (ENANTIOMERIC MIX)], in series [5], the bioavailability (usually the share of a dose that reaches the circulation, judged against a reference dose that is usually intravenous) was 9.8%. Moreover, the EC50 (commonly the concentration giving half of the maximal effect) in series [6] (mt2) was above 0.045 µM. Moreover, the Activity in series [7] is recorded as 2527 pmol/min; in the series on PBMC [8] it was 3.2 pmol/min. In addition, in [9], the half-life (commonly how long it takes for the measured level to halve) at 2 µM is 2.33 h. This compound also yielded a t1/2 in series [10] of 0.533 h.
The compound `Nc1ncnc2c1ncn2[C@@H]1O[C@H](OCP(=O)(O)O)C=C1F` [GS-9148] registered a CC50 at 120 h in series [11] above 100 µM. For the same compound, the Ratio in series [12] was 10. The EC50 in [6] (Human immunodeficiency virus 1, 3B, MT2, 120 h) turned out to be 10.6 µM. For the same compound, the CC50 at 336 h in series [13] was above 300 µM.

Values taken from ChEMBL document CHEMBL1157759, “Discovery of GS-9131: Design, synthesis and optimization of amidate prodrugs of the novel nucleoside phosphonate HIV reverse transcriptase (RT) inhibitor GS-9148” (Bioorg Med Chem, 2010).
